Screening results from PubChem.
Fibroblast inh: antiproliferative effect on LL 47 fibroblasts – human, LL 47 cells, CellTiter-Glo luminescence, primary screen | actives 1.1% (n = 85,000) | LL 47 human lung fibroblast viability, ATP luminescence; hits give low values | viability, % at 10 µM;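 active means viability at or below 50% in the single dose screen; inactive means viability above 50%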;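 further: compound exposure lasted 72 h before the ATP readout; 100% = median luminescence of untreated cell-only wells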
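Assay system: human lung fibroblast line LL 47, low passage. Input: 1,150 fibroblasts seeded per well. Times: overnight cell rest, 72 h compound treatment at 37 °C. Evaluation: % viability of median cell-only signal. Technique: luminescent ATP detection, CellTiter-Glo. Control set: cell-only wells, no compound.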
HCT116 PTEN-null: growth suppression of PTEN-null HCT116, primary screen, cell-based, CellTiter-Glo; HCT116 PTEN-null viability, 60 h; hits give low values; viability, % at 10 µM; actives 1.2% (n = 140,000); AID 827, 2007;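 active means viability at or below a set limit, 4 SD under the median of all tested compounds, cut at about 3.7% in these data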;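 further: PTEN knockout HCT116 line with beta catenin targeted HCT116 as companion control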
bCat KO growth: primary screen for growth suppressors in beta-catenin knockout HCT116 cells (colon tumor, human) | HCT116 beta-catenin knockout viability, CellTiter-Glo, 60 h; hits give low values | viability, % at 10 µM | actives 1.5% (n = 140,000);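 active means viability at or under a set limit, the compound median less 4 SD, cut at about 6% in these data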;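 further: 0% = Hyamine 1622 control at 20 µM and 100% = untreated cell control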
H69AR inhibit: proliferation blockers of H69AR lung cancer cells, primary screen, cell-based, human, 86K library. H69AR lung tumor viability, ATP luminescence, 72 h; hits give low values. viability, % at 10 µM. actives 6% (n = 85,000). AID 598, 2007;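 active means viability at or below 40%; inactive means viability above 40%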;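 further: multidrug resistant small cell line overexpressing MRP-1 efflux transporter; 100% = mean luminescence of untreated control wells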
HUVEC inhibit: inhibitors of HUVEC proliferation, primary screen, cell-based, 384-well. CellTiter-Glo luminescence, 72 h; hits give low values. viability, % at 10 µM (by protocol). actives 1.1% (n = 86,000);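 active means viability at or below 30%; inactive means viability above 30%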;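 further: 100% = median luminescence of DMSO-only cell control wells on each plate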
Calb biofilm kill: clotrimazole potentiators killing Candida biofilms, primary screen, with clotrimazole, Alamar Blue. C. albicans biofilm + clotrimazole. inhibition, % at 6 µM. actives 0.14% (n = 85,000);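 active means inhibition above 20%; inactive means inhibition below 20%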;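 further: preformed 24 hr biofilms exposed to compound for 48 hr; 0% = biofilm without compound and 100% = blank killed by clotrimazole plus chlorhexidine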
Active calls of the source: *; x = no result given. Many of the other results were omitted from the sample, so hits are more common in it than they were.

SMILES	Fibroblast inh	HCT116 PTEN-null	bCat KO growth	H69AR inhibit	HUVEC inhibit	Calb biofilm kill
CCOc1cccc(C(=O)Nc2ccc(N(CC)CC)cc2)c1	91	39	41	20*	60	1
CCOc1ccc(-c2nnc3sc(-c4c(OC)cccc4OC)nn23)cc1	74	x	x	35*	73	-3
COc1c(Cl)cnn(-c2ccc(C)cc2)c1=O	x	1.1*	1.2*	x	x	x
CCCn1nnc(NC(=O)c2cccc(OCc3ccccc3)c2)n1	89	86	102	66	85	17
CCOC(=O)c1sc(SCC(=O)Nc2ccc(N(C)C)cc2)nc1N	36*	92	95	58	81	10
CCN(CC)c1ccc2cc(-c3nc4ccccc4n3C)c(=O)oc2c1	51	15	15	20*	21*	-3
C=CCn1c(SCc2c(C)noc2C)nc2ccccc2c1=O	43*	15	16	20*	46	2
O=C(Nc1ccccc1)Nc1cc(OCC(F)(F)F)cc(OCC(F)(F)F)c1	x	1.9*	2.2*	x	x	x
Cc1cccc(Nc2nc(N)c([N+](=O)[O-])c(N3CCCC(C)C3)n2)c1 (stereo not given)	x	2.8*	9	x	x	x
COc1ccc(C(=O)CSc2nnc(-c3ccc(C)cc3)o2)cc1	94	92	91	102	81	6
Cc1ccccc1-n1ncc2c([N+](=O)[O-])cc([N+](=O)[O-])cc21	65	45	30	25*	6.3*	5
O=C(NC(NC(=S)Nc1ccccc1)C(Cl)(Cl)Cl)c1cccc(Cl)c1 (stereo not given)	x	2.0*	2.6*	x	x	x
C=CCn1c(SCC(=O)NC(=O)NCc2ccco2)nc2sc(CC)cc2c1=O	48*	107	92	28*	90	5
COc1ccccc1N1CCN(Cc2cc(Br)c(O)c3ncccc23)CC1	3.2*	2.1*	2.2*	20*	32	1
Cc1ccc(C(=O)CCNc2ccc(F)c(Cl)c2)o1	94	101	95	87	75	4
O=C(Cc1ccc(F)cc1)Nc1c2c(nn1-c1cccc(Cl)c1)CS(=O)C2 (stereo not given)	96	89	89	80	88	1
Cc1ccc(NC(=O)/C(Cl)=C/c2ccccc2)cc1C	x	66	67	x	x	x
O=C(Nc1ccc(Cl)cc1F)C1CC1	x	95	100	x	x	x
CCOC(=O)c1c(-c2ccccc2)oc2ccc(O)c(CN3CCCC3)c12	59	15	17	5.3*	3.5*	4
Oc1ccc(CN2CCN(c3ccccc3)CC2)c2cccnc12	26*	2.8*	3.0*	23*	89	0
COCCOC(=O)c1c(C)nc(SCC(=O)Nc2cccc3ccccc23)c(C#N)c1-c1ccco1	92	68	61	11*	56	12
CCn1nnc(-c2ccccc2NS(=O)(=O)c2ccc(C(=O)OC)cc2)n1	104	41	43	17*	86	0
Cc1cccc(-n2nc3c(c2NC(=O)c2ccc(Br)o2)CSC3)c1	100	82	84	94	93	2
COc1ccc(OC)c(C(=O)CSc2nnc(Cc3cccs3)n2CCc2ccccc2)c1	88	74	83	69	84	5
CCC1(CC)NC(=O)N(CC(=O)Nc2sc3c(c2C(N)=O)CCC3)C1=O	96	85	89	87	94	7
SMILES	Fibroblast inh	HCT116 PTEN-null	bCat KO growth	H69AR inhibit	HUVEC inhibit	Calb biofilm kill
O=C(CN1CCC(n2nnc3ccccc32)CC1)NCc1cccs1	98	94	83	93	112	8
O=[N+]([O-])/C=C/c1cn(Cc2ccc(Cl)cc2)c2ccccc12	x	1.9*	10	x	x	x
NC1=NC2(CCC(c3ccccc3)CC2)n2c(nc3ccccc32)N1 (stereo not given)	87	7	12	8.7*	62	7
CC(=O)N1CCN(c2ccccc2NC(=O)COc2cc(C)ccc2C(C)C)CC1	93	42	44	35*	72	1
CC1CCC(NC(=O)c2cc3c(=O)n(C)c4ccccc4c3n2C)CC1 (stereo not given)	88	48	73	29*	68	-1
Oc1c(Cl)cc(Cl)c2c1NCCC2	88	81	69	4.4*	68	9
CC(=O)N1CCc2cc(S(=O)(=O)NC(CC(C)C)C(=O)Nc3ccc4c(c3)OCCO4)ccc21 (stereo not given)	97	98	99	101	105	6
COc1ccc(C2=Nn3c(nnc3-c3ccncc3)SC2)cc1	87	73	78	61	63	7
Cc1sc2nc(SCC(=O)c3cccs3)n(Cc3ccco3)c(=O)c2c1C	84	73	81	59	24*	6
O=C(OCC(=O)N1CCCCC1)c1cc(NS(=O)(=O)c2ccc(Cl)c([N+](=O)[O-])c2)ccc1O	x	77	78	x	x	x
COC(=O)c1ccc(NC(=O)CN2C(=O)CCC2=O)cc1	109	106	102	100	101	4
Cc1cccc(Cn2ncc(Cl)c(Cl)c2=O)c1	x	2.2*	2.2*	x	x	x
CCOC(=O)C1CCCN(c2c(NCc3ccco3)c(=O)c2=O)C1 (stereo not given)	97	100	102	90	99	2
CC1(C)CC(=O)c2cc(C(=O)O)c(=O)n(-c3ccccc3)c2C1	102	110	106	102	101	3
COc1ccc(-c2nc3scc(-c4ccccc4)n3n2)cc1	74	81	79	31*	67	x
CCOc1ccc(CCNC(=O)Cn2cccc2C(=O)c2ccccc2C)cc1OCC	x	91	92	x	x	x
Cc1cccc(N2C(=S)N=C(Nc3c(C)cccc3C)C23CCOC(C)(C)C3)c1 (stereo not given)	90	88	87	68	102	5
CCN(CC)S(=O)(=O)c1cccc(C(=O)Oc2cccc(NC(=O)c3cccs3)c2)c1	x	89	95	x	x	x
CC1(C)C2CCC1(CS(=O)(=O)Nc1ccc(S(=O)(=O)N3CCCCC3)cc1)C(=O)C2 (stereo not given)	x	93	94	x	x	x
CC1=NN(c2ccccc2)C(=O)/C1=C\c1cc(C)n(-c2ccccc2)c1C	x	87	92	x	x	x
COc1ccc(C(=O)c2ccc(N(C)C)cc2)c2ccccc12	59	15	12	27*	40	3
